Common to all, as to assay type: cell-based
Assay [1] has as its system A549. The experiment in a line: Activation of amiloride-sensitive epithelial sodium channel in human A549 cells at 120 nM at holding potential -100 to + 100 mV by whole cell patch clamp technique. The essentials: (§1)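 A549 cells (passages 80–90) were grown in DMEM/F12 with 10% FBS and 1% penicillin-streptomycin, then whole-cell patch-clamped at 19–22°C, 24–48 h after plating. After a 5 min equilibration, Eh was stepped from −100 to +100 mV in 20 mV steps, 1 min each. A 5 min control preceded cumulative bath peptide addition (3.5–480 nM final), with amiloride added at the end. EC50 was fitted at −100 mV.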

The test system of assay [2] is A549. In words: Activation of tetraethylammonium-sensitive potassium channel in human A549 cells at 120 nM at holding potential -100 mV by whole cell patch clamp technique.
Assay [3] relates to A549. In words: Activation of amiloride-sensitive epithelial sodium channel in human A549 cells up to 480 nM at holding potential -100 to + 100 mV by whole cell patch clamp technique. Put shortly:
as §1

Calls of active or inactive are those of the source. The calls are words filed in the database; no cut-off is given here. Where a SMILES comes first, the peptide text is derived from it. Bridges are numbered along the chain shown (N, C = ends).

Turning to `C[C@@H]1NC(=O)CNC(=O)[C@H](CCC(=O)O)NC(=O)[C@@H]2CCCN2C(=O)[C@H]([C@H](C)O)NC(=O)[C@H](CCC(=O)O)NC(=O)[C@H](CCCNC(=N)N)NC(=O)[C@H](CCC(N)=O)NC(=O)CNC(=O)[C@@H](N)CSSC[C@@H](C(=O)O)NC(=O)[C@H](Cc2ccc(O)cc2)NC(=O)[C@H](Cc2c[nH]c3ccccc23)NC(=O)[C@@H]2CCCN2C(=O)[C@H](CCCCN)NC(=O)[C@H](C)NC(=O)[C@H](CCC(=O)O)NC1=O`, the values for the Activity in the assay with A549 [1] and with A549 [2] were 99.4% and 0.6%, respectively.

For `C[C@@H]1NC(=O)CNC(=O)[C@H](CCC(=O)O)NC(=O)[C@@H]2CCCN2C(=O)[C@H]([C@H](C)O)NC(=O)[C@H](CCC(=O)O)NC(=O)[C@H](CCCNC(=N)N)NC(=O)[C@H](CCC(N)=O)NC(=O)CNC(=O)CCCNC(=O)CNC(=O)[C@H](Cc2ccc(O)cc2)NC(=O)[C@H](Cc2c[nH]c3ccccc23)NC(=O)[C@@H]2CCCN2C(=O)[C@H](CCCCN)NC(=O)[C@H](C)NC(=O)[C@H](CCC(=O)O)NC1=O`, the result in the assay on A549 [3] was inactive. In the case of `C[C@@H]1NC(=O)CNC(=O)[C@H](CCC(=O)O)NC(=O)[C@@H]2CCCN2C(=O)[C@H]([C@H](C)O)NC(=O)[C@H](CCC(=O)O)NC(=O)[C@H](CCCNC(=N)N)NC(=O)[C@H](CCC(N)=O)NC(=O)CNC(=O)CCCCCNC(=O)CNC(=O)[C@H](Cc2ccc(O)cc2)NC(=O)[C@H](Cc2c[nH]c3ccccc23)NC(=O)[C@@H]2CCCN2C(=O)[C@H](CCCCN)NC(=O)[C@H](C)NC(=O)[C@H](CCC(=O)O)NC1=O`, in the assay with A549 [3], the result was inactive. For the compound `C[C@@H]1NC(=O)CNC(=O)[C@H](C)NC(=O)[C@@H]2CCCN2C(=O)[C@H](C)NC(=O)[C@H](CCC(=O)O)NC(=O)[C@H](CCCNC(=N)N)NC(=O)[C@H](CCC(N)=O)NC(=O)CNC(=O)[C@@H](N)CSSC[C@@H](C(=O)O)NC(=O)[C@H](Cc2ccc(O)cc2)NC(=O)[C@H](Cc2c[nH]c3ccccc23)NC(=O)[C@@H]2CCCN2C(=O)[C@H](CCCCN)NC(=O)[C@H](C)NC(=O)[C@H](C)NC1=O` (H-CGQREAPAGAAAKPWYC-OH; disulfide 1-17), the result in the assay on A549 [3] was inactive. With `C[C@@H]1NC(=O)CNC(=O)[C@H](CCC(=O)O)NC(=O)[C@@H]2CCCN2C(=O)[C@H]([C@H](C)O)NC(=O)[C@H](CCC(=O)O)NC(=O)[C@H](CCCNC(=N)N)NC(=O)[C@H](CCC(N)=O)NC(=O)CNC(=O)CCCCCCNC(=O)[C@H](Cc2ccc(O)cc2)NC(=O)[C@H](Cc2c[nH]c3ccccc23)NC(=O)[C@@H]2CCCN2C(=O)[C@H](CCCCN)NC(=O)[C@H](C)NC(=O)[C@H](CCC(=O)O)NC1=O`, the outcome in the assay on A549 [3] was inactive. Take `C[C@@H]1NC(=O)CNC(=O)[C@H](CCC(=O)O)NC(=O)[C@@H]2CCCN2C(=O)[C@H]([C@H](C)O)NC(=O)[C@H](CCC(=O)O)NC(=O)[C@H](CCCNC(=N)N)NC(=O)[C@H](CCC(N)=O)NC(=O)[C@@H](N)CSSC[C@@H](C(=O)O)NC(=O)CNC(=O)CNC(=O)[C@H](CCCCN)NC(=O)[C@H](C)NC(=O)[C@H](CCC(=O)O)NC1=O`: in the assay on A549 [3], the outcome was inactive.

The record behind these values is ChEMBL document CHEMBL1287703, “Essential structural features of TNF-α lectin-like domain derived peptides for activation of amiloride-sensitive sodium current in A549 cells” (J Med Chem, 2010).
